Results reported in ChEMBL document CHEMBL1139955, “C(4)-alkyl substituted furanyl cyclobutenediones as potent, orally bioavailable CXCR2 and CXCR1 receptor antagonists” (Bioorg Med Chem Lett, 2007).

Columns and labels:
[1] = molecular target: T1, C-X-C chemokine receptor type 2 (Homo sapiens, UniProt P25025); experiment: Displacement of [125I]IL8 from human CXCR2 expressed in CHO cells by SPA; format: cell-based
T1 sequence (P25025 whole entry): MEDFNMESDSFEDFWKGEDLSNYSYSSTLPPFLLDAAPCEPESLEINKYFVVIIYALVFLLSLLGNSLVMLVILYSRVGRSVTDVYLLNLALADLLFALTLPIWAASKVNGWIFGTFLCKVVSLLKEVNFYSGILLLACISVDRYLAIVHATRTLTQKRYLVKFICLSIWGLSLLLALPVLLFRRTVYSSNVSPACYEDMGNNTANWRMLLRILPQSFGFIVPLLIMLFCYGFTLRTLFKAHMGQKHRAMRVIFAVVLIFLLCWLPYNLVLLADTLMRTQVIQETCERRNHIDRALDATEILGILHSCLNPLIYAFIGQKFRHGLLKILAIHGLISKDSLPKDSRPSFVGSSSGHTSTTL

[2] = molecular target: T2, C-X-C chemokine receptor type 1 (Homo sapiens, UniProt P25024); experiment: Displacement of [125I]IL8 from human CXCR1 expressed in CHO cells by SPA; format: cell-based
T2 sequence (P25024 whole entry): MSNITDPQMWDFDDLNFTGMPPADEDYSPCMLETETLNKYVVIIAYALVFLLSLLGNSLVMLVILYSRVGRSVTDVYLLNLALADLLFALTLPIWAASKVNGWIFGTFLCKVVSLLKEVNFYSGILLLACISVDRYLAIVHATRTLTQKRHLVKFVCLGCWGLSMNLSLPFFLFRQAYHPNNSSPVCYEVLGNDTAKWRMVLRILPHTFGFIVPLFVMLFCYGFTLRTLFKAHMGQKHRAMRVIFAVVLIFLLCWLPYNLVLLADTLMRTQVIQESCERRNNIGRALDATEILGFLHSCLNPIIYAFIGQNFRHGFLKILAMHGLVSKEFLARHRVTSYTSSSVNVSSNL

[3] = AUC in rat at 10 mg/kg, po after 6 hrs; format: ADME, organism-based; design: time < 6 hr, dose 10 mg/kg, route oral; conditions: plasma
Neutrophil [4] = experiment: Inhibition of GROalpha-induced migration of human neutrophils by chemotaxis assay; format: functional, cell-based
How it was run: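 Human neutrophil migration stimulated with 30 nM Gro-α; IC50 determined.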

Neutrophil [5] = experiment: Inhibition of IL8-induced migration of human neutrophils by chemotaxis assay; format: functional, cell-based
How it was run: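 Human neutrophil migration stimulated with 3 nM IL-8; IC50 determined.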

Rattus norvegicus = species: Rattus norvegicus; experiment: Antiinflammatory activity against rat model of lipopolysaccharide-induced pulmonary inflammation; format: functional
Mus musculus = species: Mus musculus; experiment: Antiinflammatory activity against mouse model of cigarette smoke-induced neutrophilic inflammation; format: functional
[6] = Cmax in rat at 10 mg/kg, po after 6 hrs; format: ADME, organism-based; design: dose 10 mg/kg, route oral; conditions: in vivo
[7] = AUC in mouse at 25 mg/kg, po after 7 hrs; format: ADME, organism-based; design: time < 7 hr, dose 25 mg/kg, route oral; conditions: plasma
[8] = Cmax in dog at 2 mg/kg, po after 48 hrs; format: ADME, organism-based, Canis lupus familiaris; design: dose 2 mg/kg, route oral; conditions: in vivo
[9] = Cmax in mouse at 25 mg/kg, po after 7 hrs; format: ADME, organism-based; design: dose 25 mg/kg, route oral; conditions: in vivo
[10] = AUC in monkey at 3 mg/kg, po after 48 hrs; format: ADME, organism-based, Macaca mulatta; design: time < 48 hr, dose 3 mg/kg, route oral; conditions: rhesus monkey, plasma
[11] = Cmax in monkey at 3 mg/kg, po after 48 hrs; format: ADME, organism-based, Macaca mulatta; design: dose 3 mg/kg, route oral; conditions: rhesus monkey, in vivo
[12] = AUC in dog at 2 mg/kg, po after 48 hrs; format: ADME, organism-based, Canis lupus familiaris; design: time < 48 hr, dose 2 mg/kg, route oral; conditions: plasma

| SMILES | Ki [1] | Ki [2] | also measured |
| --- | --- | --- | --- |
| CC[C@@H](Nc1c(Nc2cccc(C(=O)N(C)C)c2O)c(=O)c1=O)c1sccc1C | 10 nM | 123 nM | – |
| CC[C@@H](Nc1c(Nc2cccc(C(=O)N(C)C)c2O)c(=O)c1=O)c1cc(C)co1 | 4 nM | 9 nM | AUC at 6 h [3]: 32.6 µM·h |
| CCc1ccoc1[C@@H](CC)Nc1c(Nc2cccc(C(=O)N(C)C)c2O)c(=O)c1=O | 25 nM | 379 nM | – |
| CCc1coc([C@@H](CC)Nc2c(Nc3cccc(C(=O)N(C)C)c3O)c(=O)c2=O)c1 | 1 nM | 7 nM | AUC at 6 h [3]: 17.4 µM·h |
| CCCCc1coc([C@@H](CC)Nc2c(Nc3cccc(C(=O)N(C)C)c3O)c(=O)c2=O)c1 | 2 nM | 34 nM | – |
| CC[C@@H](Nc1c(Nc2cccc(C(=O)N(C)C)c2O)c(=O)c1=O)c1cc(CCCCN2CCOCC2)co1 | 9 nM | 14 nM | – |
| CC[C@@H](Nc1c(Nc2cccc(C(=O)N(C)C)c2O)c(=O)c1=O)c1cc(C(C)C)co1 | 1 nM | 3 nM | IC50 [1]: 1.3 nM; IC50 [2]: 7.3 nM; IC50 (Neutrophil [4]): 0.5 nM; IC50 (Neutrophil [5]): 37 nM; ED50 (Rattus norvegicus): 0.9 mg/kg; ED50 (Mus musculus): 1 mg/kg; AUC at 6 h [3]: 5.4 µM·h; Cmax [6]: 3.8 µM; AUC at 7 h [7]: 4.6 µM·h; Cmax [8]: 5.3 µM; Cmax [9]: 4.6 µM; AUC at 48 h [10]: 4.2 µM·h; Cmax [11]: 0.38 µM; AUC at 48 h [12]: 7.1 µM·h |
| CCC(CC)c1coc([C@@H](CC)Nc2c(Nc3cccc(C(=O)N(C)C)c3O)c(=O)c2=O)c1 | 0.8 nM | 30 nM | – |
| CC[C@@H](Nc1c(Nc2cccc(C(=O)N(C)C)c2O)c(=O)c1=O)c1cc(C2CCCC2)co1 | 3 nM | 53 nM | – |
| CC[C@@H](Nc1c(Nc2cccc(C(=O)N(C)C)c2O)c(=O)c1=O)c1cc(C2CCCCC2)co1 | 4 nM | 283 nM | – |
| CC(C)c1coc([C@@H](C)Nc2c(Nc3cccc(C(=O)N(C)C)c3O)c(=O)c2=O)c1 | 2 nM | 50 nM | – |
| CC(C)c1coc([C@H](Nc2c(Nc3cccc(C(=O)N(C)C)c3O)c(=O)c2=O)C(C)C)c1 | 4 nM | 11 nM | – |
| CC(C)c1coc([C@H](Nc2c(Nc3cccc(C(=O)N(C)C)c3O)c(=O)c2=O)C2CC2)c1 | 3 nM | 10 nM | – |
| CC(C)c1coc([C@H](Nc2c(Nc3cccc(C(=O)N(C)C)c3O)c(=O)c2=O)C(C)(C)C)c1 | 4 nM | 14 nM | – |
| CC[C@@H](Nc1c(Nc2cccc(C(=O)N(C)C)c2O)c(=O)c1=O)c1cc(C)cs1 | 5 nM | 24 nM | – |
| CC[C@@H](Nc1c(Nc2cccc(C(=O)N(C)C)c2O)c(=O)c1=O)c1cc(C(C)(C)C)co1 | 4 nM | 10 nM | – |
| CCC(C)c1coc([C@@H](CC)Nc2c(Nc3cccc(C(=O)N(C)C)c3O)c(=O)c2=O)c1 (some centres undefined) | 0.6 nM | 7.6 nM | – |
| CC[C@@H](Nc1c(Nc2cccc(C(=O)N(C)C)c2O)c(=O)c1=O)c1ccc(C)s1 | 5 nM | 146 nM | – |
| CC(C)c1coc([C@H](Nc2c(Nc3cccc(C(=O)N(C)C)c3O)c(=O)c2=O)C(F)(F)F)c1 | 6 nM | 16 nM | – |
